Source: PubChem
Only some compounds are listed: those with a hit (about 3.9% of all), similar ones and a draw of the others.
CRFR2-BP antag – blocks CRF-induced signaling of the CRF-BP/CRF-R2 complex | HEK293 CRF-R2/CRF-BP, CRF-induced calcium fluorescence | 350,000 tested, 0.59% active | inhibition, % at 11.8 µM;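 active = inhibition of the ligand-induced calcium signal above about 50% at the single tested concentration, limit read from the data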
TAAR1 ag – human TAAR1 agonism; CHO RD-HGA16 TAAR1, Fluo-8 calcium fluorescence; vehicle wells 0%, saturating PEA agonist 100%; AID 624467; Q96RJ0; activation, % at 3 µM; 360,000 tested, 0.99% active;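 active = activation above the mean activation of all test compounds in the run plus 3 SD, cut at about 38% in these data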
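System: CHO-derived RD-HGA16 cells with stable Gα16 and human TAAR1. Times: 17-24 h plating, Fluo-8 75 min 37 °C, 30 min RT. Measured by: calcium-sensitive Fluo-8 signal, excitation 470-495, emission 515-575 nm. Read-out basis: % activation relative to PEA EC100 response. Control set: DMSO and PEA EC100. Repeats: no replicates (n 1).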
TAAR1 antagonist – human TAAR1 antagonism; Q96RJ0; CHO RD-HGA16 TAAR1, Fluo-8 calcium fluorescence, antagonist; inhibition, % at 3 µM; 360,000 tested, 1.5% active; AID 624466;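 active = inhibition above a per-plate cutoff, the mean inhibition of test compounds on that plate plus 3 SD, cut at about 49% in these data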
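Test system: CHO RD-HGA16 cells bearing hTAAR1 | Reagent: β-PEA, EC80 | Compound dosing: 3 µM, single point | Schedule: Dye loading 75 min at 37 °C, then 30 min room temperature | Signal: Calcium fluorescence with Fluo-8 | Evaluation: Percent inhibition of PEA-evoked calcium signal, max/basal emission ratio | Control set: DMSO-only wells and EC80 β-PEA-stimulated wells | Repeats: Singlicate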
CRFR2-BP ag – CRF-BP/CRF-R2 complex agonism | HEK293 CRF-R2/CRF-BP, calcium dye fluorescence (FLIPR); percent of saturating CRF peptide response | activation, % at 13.2 µM | 350,000 tested, 0.46% active;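 active = activation of at least 50%, plus an integration ratio under a set limit after plate pattern correction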
ANO1 block – inhibitors of mouse TMEM16A calcium-activated chloride channel | Q8BHY3 | HEK293 TMEM16A/YFP iodide influx fluorescence, ionomycin | normalized B-score (activity score, 25-100; higher = stronger inhibition) at 10 µM | 310,000 tested, 1.2% active | AID 588511;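 active = ratio plate-corrected score three or more library SD toward inhibition, starting fluorescence score within five deviations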;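 also: score derived from kinetic fluorescence span divided by baseline fluorescence per well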
Target sequence (Q8BHY3 whole entry, looked up): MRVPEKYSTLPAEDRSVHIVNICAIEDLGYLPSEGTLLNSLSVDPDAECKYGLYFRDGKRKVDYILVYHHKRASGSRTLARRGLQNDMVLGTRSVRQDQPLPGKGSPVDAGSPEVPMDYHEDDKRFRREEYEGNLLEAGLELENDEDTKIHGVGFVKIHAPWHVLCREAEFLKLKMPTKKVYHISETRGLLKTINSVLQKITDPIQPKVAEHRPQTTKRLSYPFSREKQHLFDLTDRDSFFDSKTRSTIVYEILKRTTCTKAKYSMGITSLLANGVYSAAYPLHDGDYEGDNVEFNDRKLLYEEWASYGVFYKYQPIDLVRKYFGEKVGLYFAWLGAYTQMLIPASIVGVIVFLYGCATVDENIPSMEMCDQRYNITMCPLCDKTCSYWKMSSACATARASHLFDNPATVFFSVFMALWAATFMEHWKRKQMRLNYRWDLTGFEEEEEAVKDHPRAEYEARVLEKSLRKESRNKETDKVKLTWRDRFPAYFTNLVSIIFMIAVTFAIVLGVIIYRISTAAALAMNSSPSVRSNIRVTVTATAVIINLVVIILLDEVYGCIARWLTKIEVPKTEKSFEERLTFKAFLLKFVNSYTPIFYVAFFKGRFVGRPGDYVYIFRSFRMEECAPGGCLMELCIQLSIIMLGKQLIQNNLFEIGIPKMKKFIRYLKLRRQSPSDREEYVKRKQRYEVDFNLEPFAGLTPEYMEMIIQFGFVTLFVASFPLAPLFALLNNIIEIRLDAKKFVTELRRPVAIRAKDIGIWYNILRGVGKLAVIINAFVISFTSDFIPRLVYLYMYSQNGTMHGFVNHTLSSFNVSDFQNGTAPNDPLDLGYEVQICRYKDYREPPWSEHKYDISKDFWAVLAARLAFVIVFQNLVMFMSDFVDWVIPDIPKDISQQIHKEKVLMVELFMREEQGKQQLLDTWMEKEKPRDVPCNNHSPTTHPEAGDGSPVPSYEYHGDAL
ANO1 activ – activators or potentiators of mouse TMEM16A chloride channel; Q8BHY3; HEK293 TMEM16A/YFP-H148Q/I152L, iodide quench fluorescence; stronger effect = lower value; B-score at 10 µM; 340,000 tested, 0.3% active;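 active = fluorescence-ratio B-score plate-corrected deviation score at least 3 library SD below zero, with starting fluorescence score within 5 deviations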;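 also: channel opened by trigger with iodide after compound preincubation; score built on the fluorescence ratio of max minus min over baseline; more negative score means more quench and so TMEM16A activation or potentiation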
TMEM16A reconf – TMEM16A (mouse) chloride channel inhibition, re-confirmation; shares compounds with ANO1 block; HEK293 TMEM16A/YFP-H148Q, iodide quench fluorescence; ionomycin added to raise cell calcium; inhibition, % at 10 µM; 2,300 tested, 39% active; AID 652189;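 active = mean duplicate percent inhibition, scaled so buffer wells are 0 and the reference blocker 100, over three buffer SD above buffer mean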
HEK293 Ca mobil – calcium mobilization counter-screen hit for TMEM16A inhibitor series; shares compounds with ANO1 block; TMEM16A/YFP HEK293, Fluo4 calcium mobilization; calcium response (% of ionomycin), % at 10 µM; 2,300 tested, 2% active; AID 652231;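 active = duplicate-averaged calcium signal over 20% of the ionomycin maximum, relative to buffer baseline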;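 also: each well's signal is peak minus trough fluorescence divided by its pre-addition baseline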
Parental YFP cnt – acts in parental YFP-HEK293 cells lacking TMEM16A, counter-screen; shares compounds with ANO1 block; iodide YFP quench, ionomycin; YFP ratio F(max-min)/F0 at 10 µM; 2,300 tested, under 10 active; AID 652233;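 active = yellow fluorescent protein signal ratio exceeding the buffer control mean by over 5 SD of those controls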;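 also: ratio is mean of duplicate wells from kinetic YFP trace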
ClC-1 inh – selectivity of TMEM16A inhibitors: inhibition of rat ClC-1 chloride channel; shares compounds with ANO1 block; CHO ClC-1-YFP, iodide influx fluorescence quench; iodide control reads 0, buffer control 100; ratio percent, % at 10 µM; 2,300 tested, under 10 active;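 active = duplicate-mean ratio percent above the mean of iodide-only control wells, which defines zero, plus 5 of their SD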;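 also: higher percent means stronger block of ClC-1 iodide influx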
TAAR1 ag conf – confirmation of human TAAR1 agonists | shares compounds with TAAR1 ag | CHO RD-HGA16 TAAR1, Fluo-8 calcium fluorescence; scaled: DMSO 0%, maximal phenethylamine 100% | activation, % at 3 µM | 2,400 tested, 82% active | AID 651783;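 active = activation above a cutoff set at the run's mean compound activation plus 3 SD, cut at about 39% in these data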
Ga16 nonsel ag – nonselective agonism, TAAR1 counter-screen | shares compounds with TAAR1 ag | CHO-Ga16 parental, Fluo-8 calcium fluorescence; normalized to maximal ATP response, DMSO zero | activation, % at 3 µM | AID 651787 | 2,400 tested, 50% active;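 active = activation above the run cutoff, the mean activation over all tested wells plus 3 SD, cut at about 12% in these data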
TAAR1 desensitize – counter-screen for human TAAR1 agonists: agonists that desensitize TAAR1; CHO RD-HGA16 hTAAR1, Fluo-8 calcium, beta-PEA response inhibition; inhibition, % at 3 µM; shares compounds with TAAR1 ag; 2,400 tested, 46% active; AID 651951;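 active = inhibition above the run cutoff, the mean inhibition of all test compounds plus 3 SD, cut at about 49% in these data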;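 also: beta-PEA stimulus applied at its EC80; loss of beta-PEA calcium signal after compound pretreatment read as receptor desensitization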
Ga16 antag count – counter-screen for TAAR1 agonists: nonselective Ga16 antagonists; shares compounds with TAAR1 ag; 2,400 tested, 39% active; inhibition, % at 3 µM; CHO-Ga16 ATP-induced calcium, Fluo-8 fluorescence;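 active = inhibition above the plate's mean compound inhibition plus 3 SD, computed per plate, cut at about 22% in these data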
Numbers stand for hits.

Results for N#CC1(Nc2cccc(Br)c2)C(=O)Nc2ccccc21 (stereo unspecified) ?
CRFR2-BP antag: inactive; TAAR1 ag: 83; TAAR1 antagonist: inactive; CRFR2-BP ag: inactive; ANO1 block: 100; ANO1 activ: inactive; TMEM16A reconf: 64%; HEK293 Ca mobil: inactive; Parental YFP cnt: inactive; ClC-1 inh: inactive; TAAR1 ag conf: 54; Ga16 nonsel ag: 32; TAAR1 desensitize: 52; Ga16 antag count: 42

Results for Cc1ccccc1NC(=O)COc1coc(CN2CCN(Cc3ccccc3)CC2)cc1=O ?
CRFR2-BP antag: inactive; TAAR1 ag: inactive; TAAR1 antagonist: inactive; CRFR2-BP ag: inactive; ANO1 block: inactive; ANO1 activ: inactive

What do the screens show for `CCS(=O)(=O)N1Cc2ccccc2CC1C(=O)N(C)CC(=O)Nc1ccc(F)c(F)c1F` (stereo unspecified)?
CRFR2-BP antag: inactive; TAAR1 ag: inactive; TAAR1 antagonist: inactive; CRFR2-BP ag: inactive; ANO1 block: inactive; ANO1 activ: inactive

What do the screens show for `Cc1cc(C)c(OCC(=O)Nc2ccccc2N2CCOCC2)c(C)c1`?
CRFR2-BP antag: inactive; TAAR1 ag: 61; TAAR1 antagonist: 55; CRFR2-BP ag: 53; ANO1 block: 100; ANO1 activ: inactive; TMEM16A reconf: 37%; HEK293 Ca mobil: inactive; Parental YFP cnt: inactive; ClC-1 inh: inactive; TAAR1 ag conf: 43; Ga16 nonsel ag: 34; TAAR1 desensitize: 56; Ga16 antag count: 52

What do the screens show for `CC1CCN(c2ncnc3c2cnn3Cc2ccc(Cl)cc2)CC1`?
CRFR2-BP antag: inactive; TAAR1 ag: 51; TAAR1 antagonist: inactive; CRFR2-BP ag: inactive; ANO1 block: inactive; ANO1 activ: inactive; TMEM16A reconf: inactive; HEK293 Ca mobil: inactive; Parental YFP cnt: inactive; ClC-1 inh: inactive; TAAR1 ag conf: 38; Ga16 nonsel ag: 20; TAAR1 desensitize: inactive; Ga16 antag count: inactive

Results for CSC(=S)NN=C(C)c1cccc(C)n1 ?
CRFR2-BP antag: inactive; TAAR1 ag: inactive; TAAR1 antagonist: inactive; CRFR2-BP ag: inactive; ANO1 activ: inactive

How did O=C(NC1CCCCCC1)C1Cc2ccccc2CN1C(=O)c1ccco1 (stereo unspecified) do in these assays?
CRFR2-BP antag: inactive; TAAR1 ag: inactive; TAAR1 antagonist: inactive; CRFR2-BP ag: inactive; ANO1 block: inactive; ANO1 activ: inactive

What do the screens show for `Cc1c(C(=O)N2CCN(c3ccccc3F)CC2)oc2c1C(=O)CC(C)(C)C2`?
CRFR2-BP antag: inactive; TAAR1 ag: inactive; TAAR1 antagonist: inactive; CRFR2-BP ag: inactive; ANO1 block: inactive; ANO1 activ: inactive

What do the screens show for `CC(=O)Nc1ccc(/C=N/N2C(=O)NC(C)(c3ccc(OC(F)F)cc3)C2=O)cc1` (stereo unspecified)?
CRFR2-BP antag: inactive; TAAR1 ag: 140; TAAR1 antagonist: 97; CRFR2-BP ag: 130; ANO1 block: 100; ANO1 activ: -13; TMEM16A reconf: 93%; HEK293 Ca mobil: inactive; Parental YFP cnt: inactive; ClC-1 inh: inactive; TAAR1 ag conf: 138; Ga16 nonsel ag: 105; TAAR1 desensitize: 104; Ga16 antag count: 93

How did CC(C)OC(=O)c1c(NS(=O)(=O)c2ccccc2)sc2c1CCCC2 do in these assays?
CRFR2-BP antag: inactive; TAAR1 ag: 62; TAAR1 antagonist: inactive; CRFR2-BP ag: 76; ANO1 block: 100; ANO1 activ: inactive; TMEM16A reconf: 72%; HEK293 Ca mobil: inactive; Parental YFP cnt: inactive; ClC-1 inh: inactive; TAAR1 ag conf: inactive; Ga16 nonsel ag: 15; TAAR1 desensitize: inactive; Ga16 antag count: 22

How did Cc1ccc(NS(=O)(=O)c2ccc(C(=O)N3CC(C)CC(C)C3)cc2)cc1 (stereo unspecified) do in these assays?
CRFR2-BP antag: inactive; TAAR1 ag: 141; TAAR1 antagonist: 102; CRFR2-BP ag: 117; ANO1 block: 100; ANO1 activ: -17; TMEM16A reconf: 80%; HEK293 Ca mobil: 40%; Parental YFP cnt: inactive; ClC-1 inh: inactive; TAAR1 ag conf: 128; Ga16 nonsel ag: 91; TAAR1 desensitize: 106; Ga16 antag count: 89

What do the screens show for `CC(Oc1ccc(C(=O)c2ccccc2)cc1)C(=O)Nc1ccc(S(N)(=O)=O)cc1` (stereo unspecified)?
CRFR2-BP antag: inactive; TAAR1 ag: 74; TAAR1 antagonist: inactive; CRFR2-BP ag: 61; ANO1 block: 100; ANO1 activ: inactive; TMEM16A reconf: 54%; HEK293 Ca mobil: inactive; Parental YFP cnt: inactive; ClC-1 inh: inactive; TAAR1 ag conf: 61; Ga16 nonsel ag: 31; TAAR1 desensitize: inactive; Ga16 antag count: 36

What do the screens show for `Cc1cc(N2CCC(C)CC2)nc(NCc2ccccc2)n1`?
CRFR2-BP antag: inactive; TAAR1 ag: 60; TAAR1 antagonist: inactive; CRFR2-BP ag: inactive; ANO1 block: 100; ANO1 activ: inactive; TMEM16A reconf: inactive; HEK293 Ca mobil: inactive; Parental YFP cnt: inactive; ClC-1 inh: inactive; TAAR1 ag conf: 67; Ga16 nonsel ag: 34; TAAR1 desensitize: 53; Ga16 antag count: 31
